Measured values published in ChEMBL document CHEMBL5705905, “Pharmacological targeting of kinases MST1 and MST2 augments tissue repair and regeneration” (Sci Transl Med, 2016).
Calls of active or inactive are those of the source. No cut-off for these calls is given here.

Key:
[1] = system: Tyrosine-protein kinase ABL1 (Homo sapiens), P00519 [F317I]; assay: Inhibition of ABL1 F317I mutant (unknown origin) assessed as remaining activity at 1 uM by Kinome scan method relative to control
Procedure, shortened: (§1)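 Active-site-dependent competition-binding (KINOMEscan) panel of 468 kinases, test compound at 1 μM (from a 10 mM DMSO stock). Read-out is ctrl% = (test signal − positive control signal)/(negative control signal − positive control signal) × 100. DMSO is the negative control (100%) and a control compound is the positive control (0%). Lower ctrl% means tighter binding.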

[2] = system: Tyrosine-protein kinase ABL1 (Homo sapiens), P00519 [F317L]; assay: Inhibition of ABL1 F317L mutant (unknown origin) assessed as remaining activity at 1 uM by Kinome scan method relative to control; procedure, shortened: as §1
[3] = molecular target: Tyrosine-protein kinase Blk (Homo sapiens) (UniProt P51451); assay: Inhibition of BLK (unknown origin) assessed as remaining activity at 1 uM by Kinome scan method relative to control; procedure, shortened: as §1
[4] = molecular target: Calcium/calmodulin-dependent protein kinase kinase 1 (Homo sapiens) (UniProt Q8N5S9); assay: Inhibition of CAMKK1 (unknown origin) assessed as remaining activity at 1 uM by Kinome scan method relative to control
Chain of Calcium/calmodulin-dependent protein kinase kinase 1 (Homo sapiens) (Q8N5S9 whole entry, looked up): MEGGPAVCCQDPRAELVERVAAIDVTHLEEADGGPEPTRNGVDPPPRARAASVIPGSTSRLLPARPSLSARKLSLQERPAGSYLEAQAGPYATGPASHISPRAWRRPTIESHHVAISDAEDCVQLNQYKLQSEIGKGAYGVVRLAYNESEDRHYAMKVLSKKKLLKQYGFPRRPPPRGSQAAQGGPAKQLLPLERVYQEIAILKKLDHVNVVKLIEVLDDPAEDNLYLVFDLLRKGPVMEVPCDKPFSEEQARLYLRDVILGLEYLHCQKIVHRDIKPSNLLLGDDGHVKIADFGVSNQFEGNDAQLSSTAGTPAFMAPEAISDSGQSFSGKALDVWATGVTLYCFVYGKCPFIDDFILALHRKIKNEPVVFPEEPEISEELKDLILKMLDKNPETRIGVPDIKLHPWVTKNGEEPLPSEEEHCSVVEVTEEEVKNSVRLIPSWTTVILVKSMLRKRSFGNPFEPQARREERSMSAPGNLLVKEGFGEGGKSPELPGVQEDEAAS
Procedure, shortened: (§2)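 Active-site-dependent competition-binding profiling (KINOMEscan) at 1 μM against a 468-kinase panel; compound supplied from a 10 mM DMSO stock. Read-out is ctrl% = (test signal − positive control signal)/(negative control signal − positive control signal) × 100. DMSO is the negative control (100%) and a control compound the positive control (0%). Lower ctrl% means tighter binding.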

[5] = molecular target: Cyclin-dependent kinase 8 (Homo sapiens) (UniProt P49336); assay: Inhibition of CDK8 (unknown origin) assessed as remaining activity at 1 uM by Kinome scan method relative to control; procedure, shortened: as §2
[6] = molecular target: Serine/threonine-protein kinase Chk1 (Homo sapiens) (UniProt O14757); assay: Inhibition of CHEK1 (unknown origin) assessed as remaining activity at 1 uM by Kinome scan method relative to control; procedure, shortened: as §2
[7] = molecular target: Casein kinase I isoform epsilon (Homo sapiens) (UniProt P49674); assay: Inhibition of CSNK1E (unknown origin) assessed as remaining activity at 1 uM by Kinome scan method relative to control; procedure, shortened: as §2
Chain of Casein kinase I isoform epsilon (Homo sapiens) (P49674 whole entry, looked up, canonical isoform): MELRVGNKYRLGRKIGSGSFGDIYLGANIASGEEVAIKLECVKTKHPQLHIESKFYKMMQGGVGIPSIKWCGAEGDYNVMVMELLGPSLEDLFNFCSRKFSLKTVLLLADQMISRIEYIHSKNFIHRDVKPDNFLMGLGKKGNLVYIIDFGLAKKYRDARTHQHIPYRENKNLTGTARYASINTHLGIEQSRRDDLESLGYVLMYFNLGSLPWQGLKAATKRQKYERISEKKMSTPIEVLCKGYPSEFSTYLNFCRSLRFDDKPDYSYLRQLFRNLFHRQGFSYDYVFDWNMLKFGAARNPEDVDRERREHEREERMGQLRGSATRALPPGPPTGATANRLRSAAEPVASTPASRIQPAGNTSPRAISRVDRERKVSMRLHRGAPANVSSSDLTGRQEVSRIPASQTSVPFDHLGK

[8] = molecular target: Myotonin-protein kinase (Homo sapiens) (UniProt Q09013); assay: Inhibition of DMPK (unknown origin) assessed as remaining activity at 1 uM by Kinome scan method relative to control
[9] = molecular target: Serine/threonine-protein kinase 17A (Homo sapiens) (UniProt Q9UEE5); assay: Inhibition of DRAK1 (unknown origin) assessed as remaining activity at 1 uM by Kinome scan method relative to control
[10] = molecular target: Ephrin type-A receptor 2 (Homo sapiens) (UniProt P29317); assay: Inhibition of EPHA2 (unknown origin) assessed as remaining activity at 1 uM by Kinome scan method relative to control
[11] = molecular target: Cyclin-G-associated kinase (Homo sapiens) (UniProt O14976); assay: Inhibition of GAK (unknown origin) assessed as remaining activity at 1 uM by Kinome scan method relative to control
[12] = molecular target: Mast/stem cell growth factor receptor Kit (Homo sapiens) (UniProt P10721); assay: Inhibition of KIT-autoinhibited (unknown origin) assessed as remaining activity at 1 uM by Kinome scan method relative to control
Chain of Mast/stem cell growth factor receptor Kit (Homo sapiens) (P10721 whole entry): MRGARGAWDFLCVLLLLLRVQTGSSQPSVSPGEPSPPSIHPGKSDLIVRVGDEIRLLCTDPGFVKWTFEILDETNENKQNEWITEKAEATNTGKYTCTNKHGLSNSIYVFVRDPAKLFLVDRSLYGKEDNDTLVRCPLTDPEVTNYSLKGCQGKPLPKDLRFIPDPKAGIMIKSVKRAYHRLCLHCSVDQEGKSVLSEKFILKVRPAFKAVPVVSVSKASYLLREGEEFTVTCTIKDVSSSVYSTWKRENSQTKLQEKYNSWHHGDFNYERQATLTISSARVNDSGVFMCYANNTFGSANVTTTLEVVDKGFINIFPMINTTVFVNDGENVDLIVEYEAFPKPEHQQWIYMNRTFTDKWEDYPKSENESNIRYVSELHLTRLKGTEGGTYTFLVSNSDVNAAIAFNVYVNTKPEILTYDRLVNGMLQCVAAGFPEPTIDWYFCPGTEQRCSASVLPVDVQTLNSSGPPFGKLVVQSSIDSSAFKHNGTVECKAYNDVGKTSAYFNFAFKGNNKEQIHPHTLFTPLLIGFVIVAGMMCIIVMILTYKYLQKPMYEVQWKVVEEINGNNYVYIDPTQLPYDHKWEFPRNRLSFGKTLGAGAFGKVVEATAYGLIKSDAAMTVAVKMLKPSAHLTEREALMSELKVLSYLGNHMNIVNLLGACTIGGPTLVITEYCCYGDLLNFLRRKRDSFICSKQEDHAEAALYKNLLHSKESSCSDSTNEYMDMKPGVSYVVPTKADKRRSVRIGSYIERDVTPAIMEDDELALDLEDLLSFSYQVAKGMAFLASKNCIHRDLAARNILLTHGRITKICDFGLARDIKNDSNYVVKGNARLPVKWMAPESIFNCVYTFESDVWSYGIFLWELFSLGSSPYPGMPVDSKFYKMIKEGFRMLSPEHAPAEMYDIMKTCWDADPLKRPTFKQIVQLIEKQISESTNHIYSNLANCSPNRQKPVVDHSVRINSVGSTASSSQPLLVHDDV

[13] = molecular target: Mitogen-activated protein kinase kinase kinase 1 (Homo sapiens) (UniProt Q13233); assay: Inhibition of MAP3K1 (unknown origin) assessed as remaining activity at 1 uM by Kinome scan method relative to control
Chain of Mitogen-activated protein kinase kinase kinase 1 (Homo sapiens) (Q13233 whole entry): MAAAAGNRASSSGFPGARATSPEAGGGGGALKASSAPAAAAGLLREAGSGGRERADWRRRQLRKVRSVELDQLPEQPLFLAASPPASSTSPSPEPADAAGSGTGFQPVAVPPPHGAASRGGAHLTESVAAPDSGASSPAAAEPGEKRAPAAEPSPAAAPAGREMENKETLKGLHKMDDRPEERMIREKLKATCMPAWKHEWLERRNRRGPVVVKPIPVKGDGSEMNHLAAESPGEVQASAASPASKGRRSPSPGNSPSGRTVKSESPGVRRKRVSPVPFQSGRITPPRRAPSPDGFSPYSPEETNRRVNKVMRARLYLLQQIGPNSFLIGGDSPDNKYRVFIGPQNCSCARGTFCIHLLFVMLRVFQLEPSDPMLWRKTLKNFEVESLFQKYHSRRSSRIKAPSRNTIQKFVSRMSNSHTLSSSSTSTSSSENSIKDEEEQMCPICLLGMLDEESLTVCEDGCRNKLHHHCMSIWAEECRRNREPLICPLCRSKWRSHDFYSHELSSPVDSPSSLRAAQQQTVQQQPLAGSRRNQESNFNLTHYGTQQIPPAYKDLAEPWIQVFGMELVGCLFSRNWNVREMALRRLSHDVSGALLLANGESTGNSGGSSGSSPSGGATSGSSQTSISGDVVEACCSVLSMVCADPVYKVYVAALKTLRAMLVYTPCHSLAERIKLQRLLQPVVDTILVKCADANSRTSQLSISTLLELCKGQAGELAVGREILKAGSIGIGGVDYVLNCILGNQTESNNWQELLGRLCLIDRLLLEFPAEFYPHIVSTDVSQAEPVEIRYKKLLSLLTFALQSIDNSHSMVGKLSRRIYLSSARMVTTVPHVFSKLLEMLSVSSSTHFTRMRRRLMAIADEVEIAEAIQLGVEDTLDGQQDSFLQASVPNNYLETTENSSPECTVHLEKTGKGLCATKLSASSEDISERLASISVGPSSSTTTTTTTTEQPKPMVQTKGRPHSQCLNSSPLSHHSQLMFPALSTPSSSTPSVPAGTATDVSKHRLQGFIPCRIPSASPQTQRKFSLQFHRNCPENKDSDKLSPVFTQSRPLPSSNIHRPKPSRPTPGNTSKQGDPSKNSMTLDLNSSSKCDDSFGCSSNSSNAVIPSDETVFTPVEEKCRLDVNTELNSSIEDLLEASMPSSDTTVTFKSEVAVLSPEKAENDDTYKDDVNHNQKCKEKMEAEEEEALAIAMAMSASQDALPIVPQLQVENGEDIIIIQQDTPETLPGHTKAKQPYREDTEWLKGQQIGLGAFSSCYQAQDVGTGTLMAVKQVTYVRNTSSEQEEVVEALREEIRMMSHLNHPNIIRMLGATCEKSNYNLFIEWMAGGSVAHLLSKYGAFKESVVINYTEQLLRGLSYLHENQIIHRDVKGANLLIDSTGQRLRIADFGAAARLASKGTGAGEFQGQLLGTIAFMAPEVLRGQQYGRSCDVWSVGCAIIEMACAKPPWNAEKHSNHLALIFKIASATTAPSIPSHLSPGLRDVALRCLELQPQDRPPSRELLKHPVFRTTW

[14] = system: Hepatocyte growth factor receptor (Homo sapiens), P08581 [Y1235D]; assay: Inhibition of MET Y1235D mutant (unknown origin) assessed as remaining activity at 1 uM by Kinome scan method relative to control
[15] = molecular target: MAP kinase-interacting serine/threonine-protein kinase 2 (Homo sapiens) (UniProt Q9HBH9); assay: Inhibition of MKNK2 (unknown origin) assessed as remaining activity at 1 uM by Kinome scan method relative to control
[16] = molecular target: Mitogen-activated protein kinase kinase kinase 10 (Homo sapiens) (UniProt Q02779); assay: Inhibition of MLK2 (unknown origin) assessed as remaining activity at 1 uM by Kinome scan method relative to control
[17] = molecular target: Serine/threonine-protein kinase MRCK beta (Homo sapiens) (UniProt Q9Y5S2); assay: Inhibition of MRCKB (unknown origin) assessed as remaining activity at 1 uM by Kinome scan method relative to control
[18] = molecular target: Cyclin-dependent kinase 15 (Homo sapiens) (UniProt Q96Q40); assay: Inhibition of PFTAIRE2 (unknown origin) assessed as remaining activity at 1 uM by Kinome scan method relative to control
Chain of Cyclin-dependent kinase 15 (Homo sapiens) (Q96Q40 whole entry, canonical isoform): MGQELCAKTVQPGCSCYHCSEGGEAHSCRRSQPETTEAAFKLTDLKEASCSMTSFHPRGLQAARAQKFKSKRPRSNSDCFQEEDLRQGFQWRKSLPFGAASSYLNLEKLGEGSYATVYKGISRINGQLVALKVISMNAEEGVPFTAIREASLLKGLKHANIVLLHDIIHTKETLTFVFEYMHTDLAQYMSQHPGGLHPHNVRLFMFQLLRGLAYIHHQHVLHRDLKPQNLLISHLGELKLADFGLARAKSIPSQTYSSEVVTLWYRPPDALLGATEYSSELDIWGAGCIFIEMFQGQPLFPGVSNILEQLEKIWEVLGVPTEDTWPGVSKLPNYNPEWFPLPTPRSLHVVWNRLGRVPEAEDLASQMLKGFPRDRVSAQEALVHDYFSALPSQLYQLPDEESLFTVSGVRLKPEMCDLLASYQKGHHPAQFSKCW

[19] = molecular target: Phosphorylase b kinase gamma catalytic chain, liver/testis isoform (Homo sapiens) (UniProt P15735); assay: Inhibition of PHKG2 (unknown origin) assessed as remaining activity at 1 uM by Kinome scan method relative to control
[20] = system: Proto-oncogene tyrosine-protein kinase receptor Ret (Homo sapiens), P07949 [M918T]; assay: Inhibition of RET M918T (unknown origin) assessed as remaining activity at 1 uM by Kinome scan method relative to control
[21] = molecular target: Ribosomal protein S6 kinase alpha-6 (Homo sapiens) (UniProt Q9UK32); assay: Inhibition of C-terminal kinase domain RSK4 (unknown origin) assessed as remaining activity at 1 uM by Kinome scan method relative to control; procedure, shortened: as §1
Chain of Ribosomal protein S6 kinase alpha-6 (Homo sapiens) (Q9UK32 whole entry, the tested form may be a part): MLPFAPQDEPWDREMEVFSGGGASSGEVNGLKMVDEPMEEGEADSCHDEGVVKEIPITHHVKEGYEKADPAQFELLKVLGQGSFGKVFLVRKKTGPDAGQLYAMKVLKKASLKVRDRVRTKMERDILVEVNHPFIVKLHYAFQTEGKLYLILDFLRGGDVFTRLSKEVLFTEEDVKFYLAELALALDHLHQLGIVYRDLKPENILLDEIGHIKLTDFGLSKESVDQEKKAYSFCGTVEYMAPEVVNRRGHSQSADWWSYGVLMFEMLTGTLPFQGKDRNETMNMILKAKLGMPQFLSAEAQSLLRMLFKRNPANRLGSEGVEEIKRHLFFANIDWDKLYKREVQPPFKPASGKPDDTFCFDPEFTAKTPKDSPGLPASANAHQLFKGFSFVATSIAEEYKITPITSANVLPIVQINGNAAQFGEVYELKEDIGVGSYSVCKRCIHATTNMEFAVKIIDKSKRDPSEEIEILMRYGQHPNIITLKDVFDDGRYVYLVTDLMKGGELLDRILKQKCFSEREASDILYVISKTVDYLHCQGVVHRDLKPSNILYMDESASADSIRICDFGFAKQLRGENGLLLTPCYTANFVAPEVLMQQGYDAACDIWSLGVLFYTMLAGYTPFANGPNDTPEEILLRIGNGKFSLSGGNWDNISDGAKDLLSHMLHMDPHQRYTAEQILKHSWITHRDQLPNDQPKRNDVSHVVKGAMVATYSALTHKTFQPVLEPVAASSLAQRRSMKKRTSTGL

[22] = molecular target: T1, Serine/threonine-protein kinase 26 (Homo sapiens, UniProt Q9P289); assay: Binding affinity to MST4 (unknown origin) assessed as dissociation constant
T1 sequence (Q9P289 whole entry): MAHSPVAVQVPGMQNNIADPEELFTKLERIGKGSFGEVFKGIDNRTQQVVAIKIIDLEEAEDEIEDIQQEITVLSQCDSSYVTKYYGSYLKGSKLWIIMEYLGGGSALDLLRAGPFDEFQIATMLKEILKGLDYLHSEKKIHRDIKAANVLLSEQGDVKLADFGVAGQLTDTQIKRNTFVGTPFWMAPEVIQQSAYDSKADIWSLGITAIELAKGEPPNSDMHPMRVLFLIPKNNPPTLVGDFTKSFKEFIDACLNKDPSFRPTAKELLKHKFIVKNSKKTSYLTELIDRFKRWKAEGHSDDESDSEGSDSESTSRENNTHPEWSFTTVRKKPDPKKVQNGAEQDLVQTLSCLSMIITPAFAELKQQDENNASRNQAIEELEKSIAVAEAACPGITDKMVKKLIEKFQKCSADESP

[23] = molecular target: T1, Serine/threonine-protein kinase 26; assay: Inhibition of MST4 (unknown origin) in presence of ATP by enzymatic assay
[24] = organism: Homo sapiens; assay: Inhibition of recombinant His-tagged full-length MST1 Y101F mutant (unknown origin) expressing in Escherichia coli assessed as GST-tagged MOB1 phosphorylation level at 0.01 to 1 uM incubated for 15 min by immunoblot analysis; conditions: dose 0.01-1 µM
[25] = Cmax in male Sprague-Dawley rat at 5 mg/kg, iv measured for 24 hrs by LC-MS/MS analysis; format: ADME, organism-based; conditions: in vivo
Procedure, shortened: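 Sprague-Dawley rats, single intravenous or oral dose. Parameters (half-life, AUC, bioavailability) reported in a supplementary table.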

[26] = Acute toxicity in mouse assessed as increase in BrdU-positive cells at 1 mg/kg,ip administrated once a daily for 3 weeks by H and E staining based immunohistochemical analysis relative to control; format: organism-based, Liver; conditions: in vivo, 504 h
Procedure, shortened: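 Postnatal mice dosed from 10 days of age with vehicle or 1 mg/kg once per day for 21 days (3 weeks). Vehicle is 0.1% citric acid aqueous solution containing 20% Kolliphor HS 15. Liver sections stained with H&E and by IHC for CK19 and BrdU, with positive cells quantified (n = 3). Liver/body weight ratio recorded (n = 4). Values are means ± SD versus vehicle, Student's t test.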

[27] = system: Mus musculus; assay: Protection against APAP induced liver injury in mouse assessed as continual expansion of centrilobular necrotic lesions at 1 mg/kg, ip administered at 2.5 hrs by TUNEL staining; format: functional, organism-based
[28] = system: Mus musculus; assay: Protection against APAP induced liver injury in mouse assessed as decrease in ALT level at 1 mg/kg, ip administered at 1.5 hrs in the presence of NAC; format: functional, organism-based; conditions: Serum

## CN1C(=O)c2sccc2N(C)c2nc(Nc3ccc(S(N)(=O)=O)cc3)ncc21
[1]
  Activity: 40%
[2]
  Activity: 32%
[3]
  Activity: 96%
[4]
  Activity: 80%
[5]
  Activity: 94%
[6]
  Activity: 73%
[7]
  Activity: 92%
[8]
  Activity: 100%
[9]
  Activity: 100%
[10]
  Activity: 99%
[11]
  Activity: 48%
[12]
  Activity: 100%
[13]
  Activity: 48%
[14]
  Activity: 83%
[15]
  Activity: 59%
[16]
  Activity: 77%
[17]
  Activity: 100%
[18]
  Activity: 99%
[19]
  Activity: 100%
[20]
  Activity: 78%
[21]
  Activity: 93%
[22]
  Kd: 16 nM
[23]
  IC50: 27.3 nM
[24]
  inhibition: Active
[25]
  Cmax: 1140 ng/mL
[26]
  Activity: 15%
[27]
  Activity: Active
[28]
  Activity: Active
